Source: PMC3799459 (Nucleic Acids Research, 2013)

How the values were obtained:
DNMT1 [1] = biological target: T1, DNMT1 (Homo sapiens, UniProt P26358); assay: SAM-competition assay on DNMT1; format: biochemical; conditions: SAM 0.5-15 µM, DNA duplex 1.0 µM, inhibitor IC10 to IC80
Outline: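 DNMT1 Flashplate SPA in HEPES pH 7.2 buffer, 37°C, 2 h. [methyl-3H]SAM (0.6 TBq/mmol, isotopic dilution 1*:1) varied 0.5–15 µM at fixed 1.0 µM biotinylated DNA duplex. Test compound adjusted from IC10 to IC80 for each SAM level. IC50 at each SAM concentration from sigmoidal variable-slope fit; apparent kinetic constants per compound concentration by Michaelis–Menten fitting.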

DNMT1 [2] = biological target: T1, DNMT1; assay: DNA-competition assay on DNMT1; format: biochemical; conditions: DNA duplex 0.05-1.0 µM, SAM 15 µM (1*:2), inhibitor IC10 to IC80
Outline: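 Streptavidin Flashplate SPA with DNMT1 in HEPES pH 7.2 reaction buffer (EDTA, KCl, BSA), 37°C for 2 h. Biotinylated DNA duplex varied 0.05–1.0 µM; [methyl-3H]SAM (0.6 TBq/mmol) fixed at 15 µM, isotopic dilution 1*:2. Test compound adjusted from IC10 to IC80 at each DNA level. IC50 per DNA concentration from sigmoidal variable-slope fit; apparent kinetic constants from Michaelis–Menten fits at each compound concentration.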

DNMT1 [3] = biological target: T1, DNMT1; assay: DMSO tolerance of the DNMT1 Flashplate assay; format: biochemical
human DNMT3A (DNMT3A-C) = human DNMT3A (DNMT3A-C) (Homo sapiens, UniProt Q9Y6K1); assay: DNMT3A Flashplate SPA inhibition assay; format: biochemical
M.SssI = M.SssI (Spiroplasma monobiae, UniProt P15840); assay: M.SssI Flashplate SPA inhibition assay; format: biochemical, bacterial
Outline: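 Purchased M.SssI at 100 nM with 0.3 µM biotinylated non-methylated duplex and 1 µM SAM/[methyl-3H]SAM mix (3:1) in 1X NEBuffer 2; test compound ≤1% DMSO; 1 h at 37°C. Stopped in streptavidin Flashplate with 20 µM SAH, Tris-HCl pH 7.4; 1 h RT binding, Tween washes, scintillation cpm. %inhibition vs no-enzyme and no-compound controls; sigmoidal fit; two experiments in duplicate.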

DNMT1 [4] = biological target: T1, DNMT1; assay: Km determination of DNMT1 substrates; format: biochemical; conditions: read-out: Km of DNA for DNMT1; DNA 0.05-1.0 µM, 15 µM SAM

T1 sequence (P26358 whole entry): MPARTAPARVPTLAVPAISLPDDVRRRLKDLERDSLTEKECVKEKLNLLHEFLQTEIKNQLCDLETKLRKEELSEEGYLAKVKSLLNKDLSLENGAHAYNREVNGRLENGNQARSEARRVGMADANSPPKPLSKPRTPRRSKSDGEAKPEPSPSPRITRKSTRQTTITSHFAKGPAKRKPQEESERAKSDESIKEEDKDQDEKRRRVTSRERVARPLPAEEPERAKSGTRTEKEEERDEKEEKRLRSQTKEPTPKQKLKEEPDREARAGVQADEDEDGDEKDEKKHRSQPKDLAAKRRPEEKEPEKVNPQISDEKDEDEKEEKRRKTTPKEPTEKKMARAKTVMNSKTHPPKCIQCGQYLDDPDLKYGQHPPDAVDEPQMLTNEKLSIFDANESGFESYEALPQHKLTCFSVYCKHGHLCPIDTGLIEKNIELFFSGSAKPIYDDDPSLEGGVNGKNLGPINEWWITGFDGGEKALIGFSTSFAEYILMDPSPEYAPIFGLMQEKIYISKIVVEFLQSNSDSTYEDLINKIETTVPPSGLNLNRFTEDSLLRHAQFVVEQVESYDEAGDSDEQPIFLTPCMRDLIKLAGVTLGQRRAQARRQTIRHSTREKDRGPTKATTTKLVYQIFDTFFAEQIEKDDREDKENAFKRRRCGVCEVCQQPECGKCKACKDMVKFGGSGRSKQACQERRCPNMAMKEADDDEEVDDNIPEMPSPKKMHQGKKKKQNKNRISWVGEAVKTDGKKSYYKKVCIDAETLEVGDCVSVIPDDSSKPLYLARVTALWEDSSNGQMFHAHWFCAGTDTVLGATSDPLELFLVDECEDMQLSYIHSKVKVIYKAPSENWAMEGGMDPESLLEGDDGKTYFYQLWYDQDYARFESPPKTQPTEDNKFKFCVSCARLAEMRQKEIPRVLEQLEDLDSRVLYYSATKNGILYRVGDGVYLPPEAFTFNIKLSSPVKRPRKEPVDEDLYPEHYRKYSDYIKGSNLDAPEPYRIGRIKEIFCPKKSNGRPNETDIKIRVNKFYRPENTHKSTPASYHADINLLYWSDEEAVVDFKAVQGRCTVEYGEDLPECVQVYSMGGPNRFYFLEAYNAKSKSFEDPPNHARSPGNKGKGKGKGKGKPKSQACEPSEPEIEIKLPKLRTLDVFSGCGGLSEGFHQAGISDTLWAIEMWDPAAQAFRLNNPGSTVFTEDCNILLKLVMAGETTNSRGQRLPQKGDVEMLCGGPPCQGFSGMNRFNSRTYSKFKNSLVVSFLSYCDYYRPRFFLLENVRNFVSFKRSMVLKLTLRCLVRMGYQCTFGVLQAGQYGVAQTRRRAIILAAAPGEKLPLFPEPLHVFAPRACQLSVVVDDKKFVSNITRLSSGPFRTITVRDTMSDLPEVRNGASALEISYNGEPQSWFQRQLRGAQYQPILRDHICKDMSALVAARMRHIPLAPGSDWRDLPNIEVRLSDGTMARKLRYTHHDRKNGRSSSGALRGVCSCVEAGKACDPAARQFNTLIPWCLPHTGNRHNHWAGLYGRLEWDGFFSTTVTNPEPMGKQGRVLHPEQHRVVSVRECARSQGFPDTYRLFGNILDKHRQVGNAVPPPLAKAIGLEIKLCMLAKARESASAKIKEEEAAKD
M.SssI, sequence (P15840 whole entry): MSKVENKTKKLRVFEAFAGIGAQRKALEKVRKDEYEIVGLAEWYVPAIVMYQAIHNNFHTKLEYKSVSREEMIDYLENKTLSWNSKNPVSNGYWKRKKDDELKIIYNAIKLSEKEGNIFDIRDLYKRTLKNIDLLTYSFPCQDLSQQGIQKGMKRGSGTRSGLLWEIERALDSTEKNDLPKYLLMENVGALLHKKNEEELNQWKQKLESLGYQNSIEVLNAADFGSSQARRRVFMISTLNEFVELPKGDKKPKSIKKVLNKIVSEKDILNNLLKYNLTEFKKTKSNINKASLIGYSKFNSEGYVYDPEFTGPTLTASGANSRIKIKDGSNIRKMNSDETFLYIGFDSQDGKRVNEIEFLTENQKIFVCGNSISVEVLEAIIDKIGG
human DNMT3A (DNMT3A-C), sequence (Q9Y6K1 624-912): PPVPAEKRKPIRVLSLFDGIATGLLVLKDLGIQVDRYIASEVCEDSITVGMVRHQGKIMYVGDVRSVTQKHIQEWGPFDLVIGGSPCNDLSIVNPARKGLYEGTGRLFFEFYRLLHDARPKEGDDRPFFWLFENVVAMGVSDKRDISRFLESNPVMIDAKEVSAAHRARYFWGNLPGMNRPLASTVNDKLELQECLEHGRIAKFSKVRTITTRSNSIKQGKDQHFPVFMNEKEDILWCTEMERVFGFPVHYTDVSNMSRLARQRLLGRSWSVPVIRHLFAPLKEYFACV

## O=C1c2ccccc2OC(c2ccccc2)C1(Cl)[N+](=O)[O-] (stereo not drawn) [Compound 47, 3-chloro-3-nitroflavanone]
DNMT1 [1]
  Mechanism of inhibition towards SAM: SAM non-competitive inhibitor
DNMT1 [2]
  Mechanism of inhibition towards DNA: uncompetitive behavior

## C[S+](C)[O-] [DMSO]
DNMT1 [3]; 1 to 10% (v/v) DMSO
  Stimulation of DNMT1 activity: < 10%
DNMT1 [3]; 15 to 50% (v/v) DMSO
  Effect on DNMT1 activity: inhibition

## Nc1ncnc2c1ncn2[C@@H]1O[C@H](C[C@@H](N)CC[C@H](N)C(=O)O)[C@@H](O)[C@H]1O [Sinefungin]
DNMT1 [1]
  Mechanism of inhibition towards SAM: SAM-competitive
DNMT1 [2]
  Mechanism of inhibition towards DNA: uncompetitive inhibition
Human DNMT3A (DNMT3A-C)
  IC50: 1.8 ± 0.6 µM
M.SssI
  IC50: 45 ± 7 µM

B1: DNA: biotinylated hemimethylated DNA duplex with 8 CpG, substrate of DNMT1 (Table 1) (nucleic acid)
sense: GATCGCCGATGCGCGAATCGCGATCGATGCGAT
antisense: ATCGCATCGATCGCGATTCGCGCATCGGCGATC
modifications: biotin; hemimethylated CpG; printed: 5′-GATmCGCmCGATGmCGmCGAATmCGmCGATmCGATGmCGAT
DNMT1 [4]
  Km: ~0.27 µM
